Measured values from different studies.
Protocols differ between the studies behind these lines.
MAOB: Amine oxidase [flavin-containing] B (MAOB, Homo sapiens, UniProt P27338)
TNFAIP3: TNFAIP3 (Homo sapiens, UniProt P21580)
EDNRB: Endothelin receptor type B (EDNRB, Homo sapiens, UniProt P24530)

The inhibition of `CN1CCN(CCCCOc2ccc3occc(=O)c3c2)CC1` is reported as 20% (MAOB; enzyme activity, inhibitor, fluorescence; 10 µM).
With `CN(C)C(=O)COC(=O)Cc1ccc(OC(=O)c2ccc(NC(=N)N)cc2)cc1` the inhibition was 4% (TNFAIP3; enzyme activity, inhibitor; 10 µM).
`CN(CCN1CCC(OC(=O)Nc2ccccc2-c2ccccc2)CC1)C(=O)c1ccc(CN2CCC(C(N)=O)CC2)cc1` has an inhibition of -2% (MAOB; enzyme activity, inhibitor; 1 µM).
For `Cc1ncc(C)n2nc(/C=C/c3nc(N4CCCC4)cc(N4CCOCC4)n3)nc12`, the inhibition was 12% (Matrix metalloproteinase-9 (MMP9, Homo sapiens, UniProt P14780); enzyme activity, inhibitor; 10 µM).
The inhibition of `O=C(Nc1cccnn1)N1CCN([C@@H]2CCOc3cc(C(F)(F)F)ccc32)CC1` is reported as -5% (EDNRB; cell-free assay; 20 µM).
`COc1ccc(S(=O)(=O)N(CC(=O)NO)CC(C)C)cc1` has an inhibition of 96% (Matrix metalloproteinase-9 (MMP9, Homo sapiens, UniProt P14780, Q279R); enzyme activity, inhibitor; 0.1 µM).
`COc1ccc(S(=O)(=O)N2CCCCC2)cc1C` gave an inhibition of less than 30% (EDNRB; ligand displacement, radioligand; 10 µM).
For `CN1CCN(CCOc2ccc3occc(=O)c3c2)CC1`, the inhibition was 12% (MAOB; enzyme activity, inhibitor, fluorescence; 10 µM).
`COCc1c(-c2cc3cc(C)cc(OC)c3s2)c2c(N)ncnn2c1CN1CCNC(=O)C1` has an inhibition of 5% (MAOB; enzyme activity, inhibitor; 10 µM).
For `CC(C)C[C@H](NC(=O)[C@H]1O[C@@H]1C(=O)O)C(=O)NCCCCN=C(N)N`, the inhibition was 94% (Cathepsin L2 (CTSV, Homo sapiens, UniProt O60911); enzyme activity, inhibitor; 0.5 µM).
For `C[C@H](C(=O)N[C@H]1COc2ccccc2[C@@H]1S(C)(=O)=O)c1ccc(F)cc1`, the inhibition was 11% (MAOB; enzyme activity, inhibitor; 10 µM).
`N=C(N)c1ccc2cc(OC(=O)c3ccc(N=C(N)N)cc3)ccc2c1` gave an inhibition of 13% (TNFAIP3; enzyme activity, inhibitor; 10 µM).
With `COc1cc(Nc2ncc(F)c(Nc3ccc4c(n3)NC(=O)C(C)(C)O4)n2)cc(OC)c1OC` the inhibition was 97% (NUAK family SNF1-like kinase 2 (NUAK2, Homo sapiens, UniProt Q9H093); binding, competition with immobilised ligand; 10 µM).
